Measured values: article PMC3747510 (Scientific Reports, 2013)
Converted amounts (≈) assume the structure as drawn.

What was measured:
[1] = test system: MetRS2; conditions: cited from earlier work
[2] = test system: S. pneumoniae; assay: Broth microdilution MIC, S. pneumoniae; format: cell-based; conditions: Streptococcus pneumoniae, 24 h, read-out: MIC, Bacteria, S. pneumoniae
Summary of the method: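 S. pneumoniae clinical isolate, from paediatric community-acquired pneumonia. CLSI M7-A7 broth microdilution in Mueller Hinton broth with 2.5% lysed sheep blood, inoculum about 2 × 10^8 CFU/mL. Serial test-compound dilutions, 37°C for 24 h. MIC was the lowest concentration suppressing visible growth.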

| SMILES | Activity towards MetRS2 [1] | MIC [2] |
| --- | --- | --- |
| C=C(F)c1sc(CNCCCNc2cc(O)c3ccccc3n2)c(C)c1Br [REP8839] | no activity | – |
| CC1(C)S[C@@H]2[C@H](NC(=O)[C@H](N)c3ccccc3)C(=O)N2[C@H]1C(=O)O [Ampicillin, reference compound] | – | 0.0625 mg/L (≈ 0.179 µM) |
